# Compound activity (PubChem BioAssay)
# ADAM17 inh: inhibitors of human ADAM17; inhibition, % at 6.95 µM; P78536; recombinant ADAM17, EDANS/DABCYL FRET peptide cleavage; 370,000 compounds, 0.83% hits;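 active = inhibition above the mean of compounds lying between control limits plus 3 SD, set per campaign, cut at about 8.5% in these data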
# Target sequence (P78536 215-824 limits assumed): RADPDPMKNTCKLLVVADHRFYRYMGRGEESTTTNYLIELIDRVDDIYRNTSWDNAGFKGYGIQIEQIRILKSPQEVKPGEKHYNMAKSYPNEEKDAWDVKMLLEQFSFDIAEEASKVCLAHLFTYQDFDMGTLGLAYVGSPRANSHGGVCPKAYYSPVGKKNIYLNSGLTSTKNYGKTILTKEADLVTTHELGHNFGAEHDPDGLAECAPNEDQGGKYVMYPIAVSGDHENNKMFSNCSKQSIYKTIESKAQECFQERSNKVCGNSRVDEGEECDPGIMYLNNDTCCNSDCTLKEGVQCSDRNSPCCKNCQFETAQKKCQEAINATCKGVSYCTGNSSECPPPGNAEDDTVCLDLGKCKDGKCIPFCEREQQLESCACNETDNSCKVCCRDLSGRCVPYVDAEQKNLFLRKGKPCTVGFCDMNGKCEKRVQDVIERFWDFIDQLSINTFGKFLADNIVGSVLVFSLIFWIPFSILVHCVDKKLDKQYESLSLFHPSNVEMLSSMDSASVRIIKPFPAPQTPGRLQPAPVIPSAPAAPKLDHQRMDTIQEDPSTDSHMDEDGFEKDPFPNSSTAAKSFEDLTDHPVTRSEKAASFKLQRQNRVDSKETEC
# ADAM10 inh: inhibitors of human ADAM10; 370,000 compounds, 0.62% hits; recombinant ADAM10, EDANS/DABCYL FRET peptide cleavage, 3 h; O14672; inhibition, % at 7 µM;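 active = inhibition above a per-campaign cutoff equal to the mean of compounds falling between control-based bounds plus 3 SD, cut at about 20% in these data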
# aDG glyco up: alpha-DG glycosylation activation | Pro5-aDG cells, alpha-DG glycosylation AlphaScreen (IIH6); 0% Pro5, 100% B10-LARGE cell signal | activation, % at 10 µM | 360,000 compounds, 0.22% hits | AID 624168;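 active = activation of at least 8% versus controls, or a plate z-score of at least 8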;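 note: Pro5 are CHO cells carrying HIG-tagged alpha-DG that lacks glycosylation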
# Hep lipid drop: hepatic lipid droplet formation modulation; AID 1656; inhibition, % at 6.5 µM; 240,000 compounds, 0.4% hits; AML12 mouse hepatocytes, oleate lipid droplets, BODIPY imaging;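 active = lipid droplet intensity inhibited by at least 50%, with more than 500 cells counted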
#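 Assay system: AML12 hepatocytes (mouse) / Also added: 100 µM oleic acid challenge / Times: overnight treatment with compound plus oleate / Detection: high-content imaging of BODIPY-stained droplets and DAPI nuclei / Evaluation: % inhibition of lipid droplet signal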
# V-ATPase pHluor: yeast V-ATPase proton transport regulation by pHLuorin; S. cerevisiae, pHLuorin cytosolic pH fluorescence; response, % at 10 µM; 350,000 compounds, 0.37% hits; AID 504577; in the data active = response mostly above about 7.3%, no sharp cut-off; inactive = mostly below about 5.4%; note: actives read high
# MPTP block: blocks calcium-induced mitochondrial swelling; isolated mouse mitochondria, Ca2+ swelling absorbance, 30 min; inhibition, % at 10 µM; 360,000 compounds, 1.4% hits; AID 602449;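 active = inhibition of 50% or more, scaled per plate between neutral and stimulator controls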
# MPTP counter: Rhodamine 123 counter-screen of mitochondrial pore hits; shares compounds with MPTP block; isolated mitochondria, membrane potential, Rhodamine 123 fluorescence; inhibition, % at 10 µM; 5,000 compounds, 78% hits; AID 624504; in the data active = inhibition above about 22%
# MPTP abs DR: dose response confirmation of mitochondrial permeability transition pore inhibitors | shares compounds with MPTP block | isolated mitochondria swelling, absorbance | IC50, µM | 780 compounds, 58% hits | AID 651561; in the data active = IC50 below about 20 µM
# MPTP cs DR: active in counter-screen for permeability transition pore inhibitors. shares compounds with MPTP block. isolated mitochondria counterscreen, fluorescence read-out. IC50, µM. 780 compounds, 49% hits; in the data active = IC50 below about 80 µM
# Hits are given with their value; . = inactive; / = no result shown. Hits are enriched below; roughly 3.1% of the tested compounds scored in any of these assays.
SMILES,ADAM17 inh,ADAM10 inh,aDG glyco up,Hep lipid drop,V-ATPase pHluor,MPTP block,MPTP counter,others
O=C(Nc1cccc(Br)c1)Oc1cccc2cccnc12,.,.,.,/,/,75.4,101.8,
CSC1=NSC2=NC(=O)/C(=C/c3coc4ccccc4c3=O)C(=N)N12,.,.,.,.,.,95,80,
COc1cc(NC(=O)c2c(-c3ccccc3Cl)noc2C)c2ncccc2c1,.,.,.,/,.,.,/,
Clc1ccc(CSc2nnc(-c3cccs3)o2)cc1Cl,.,.,/,/,/,/,/,
C[C@H]1[C@@H](NC(=O)c2ccc(O)cc2)CC[C@@]23CCCN2C(=O)CCC[C@@H]13,.,.,/,/,/,/,/,
O=c1[nH]c2ccc(NC(=S)Nc3ccc(Cl)cc3)cc2[nH]1,.,.,.,.,.,56,103,
CCOC(=O)C1(Cc2ccccc2)CCCN(Cc2cnn(CC)c2)C1 (stereo unspecified),.,.,.,.,.,64,.,MPTP abs DR=.;MPTP cs DR=.
COc1ccc(OC)c(S(=O)(=O)Nc2ccc(C(=O)Nc3cc(C)on3)cc2)c1,.,.,/,/,/,/,/,
COC(=O)c1cccc(NC(=O)c2ccc(S(=O)(=O)N(C)c3ccccc3OC)cc2)c1,.,.,.,/,.,.,/,
O=C1/C(=C/c2ccc(O)cc2)SC(=S)N1CC1CCCO1 (stereo unspecified),.,.,.,/,.,60,70,
CCCCCCCCN1C(=O)[C@@H](CC(=O)NCCCOCCCC)C[C@@]2(C(=O)OC)C1=C[C@H](COCc1ccccc1)O[C@@H]2C,.,.,/,/,/,/,/,
Cc1ccc(NC(=O)CC(=O)c2ccc([N+](=O)[O-])cc2)cc1S(=O)(=O)Nc1cccc(Cl)c1,.,.,.,/,.,80,55,
C/C(Cl)=C\Cn1c(NCCc2ccccc2)nc2c1c(=O)n(C)c(=O)n2C,.,.,.,/,.,54,83,
O=S(=O)(c1ccc(-c2csc(Nc3ccc(F)cc3)n2)cc1)N1CCCC1,.,.,.,.,.,84,69,
CCCCN1C[C@@H]2CSCCS(=O)(=O)N2C1=O,.,.,/,/,/,/,/,
O=[N+]([O-])c1cc(C(F)(F)F)ccc1NCCNC(=S)Nc1ccc(Cl)cc1,.,.,.,/,.,94.2,70.3,
Cc1ccccc1S(=O)(=O)N1CCC(c2nc3ccccc3o2)CC1,.,.,/,/,/,/,/,
Cc1ccc(S(=O)(=O)NCc2ccncc2)c(C)c1C,.,.,7.2,.,.,95,91,
CCOc1ccc(NC(=O)CN(C)C(=O)c2ccccc2OCc2cccc(C)c2)cc1OCC,.,.,.,/,.,.,/,
S=C1NC[C@H](c2ccccc2)N1CCCCC1CCCCC1,.,.,.,.,.,.,/,
c1ccc(C2(CN3CCNC[C@H]3Cc3cccc4ccccc34)CC2)cc1,.,.,.,/,.,.,/,
CC(=O)N1CCCN(C(=O)CN2C(=O)CC(C)(C)S(=O)(=O)c3ccccc32)CC1,.,.,/,/,/,/,/,
CN1C(C(=O)Nc2ccc(OC(F)(F)F)cc2)=CC(c2ccc3c(c2)OCO3)=NS1(=O)=O,.,.,.,.,.,90.4,78.2,
CS(=O)(=O)N1CCc2cc(S(=O)(=O)Nc3ccc4c(c3)OCCO4)ccc21,.,.,.,.,.,.,/,
CCOc1ccc(NC(=O)Nc2ccc3nsnc3c2)cc1,.,.,.,.,.,91,89,
SMILES,ADAM17 inh,ADAM10 inh,aDG glyco up,Hep lipid drop,V-ATPase pHluor,MPTP block,MPTP counter,others
CCCc1[nH]c2ccc(C#N)cc2c1CCC,.,.,.,.,.,69.0,85.8,
CN(CCO)C1CN(Cc2cn(Cc3ccccc3F)nn2)S(=O)(=O)C1 (stereo unspecified),.,.,/,/,/,/,/,
Oc1ccc(C[C@@H]2CNCCN2CCc2cccc3ccccc23)cc1,.,.,.,/,.,84,.,MPTP abs DR=14;MPTP cs DR=.
Cc1cc(C)cc(C(=O)OCCCN(C)C2CN(Cc3cn(Cc4ccccc4F)nn3)S(=O)(=O)C2)c1 (stereo unspecified),.,.,/,/,/,/,/,
CC(C)CSC1=NSC2=NC(=O)/C(=C\c3cccs3)C(=N)N12,.,.,.,/,.,100,93,
Clc1ccc(C(c2ccccc2)N2CCNCC2)cc1 (stereo unspecified),.,.,.,/,.,79.9,.,MPTP abs DR=6.69;MPTP cs DR=.
CCCCNC(=O)C1(C(=O)C2CC2)CC(c2ccccc2C(F)(F)F)=NO1 (stereo unspecified),.,.,/,/,/,/,/,
CCOC(=O)c1ccc(NC(=O)Oc2cc(C)c(Cl)cc2C(C)C)cc1,.,.,.,.,.,64,69,
COC(=O)[C@]12C[C@H](CC(=O)N3CCC(c4ccccc4)CC3)C(=O)N(Cc3ccco3)C1=C[C@H](C(C)C)O[C@@H]2C1CC1,.,.,/,/,/,/,/,
Cn1cc([N+](=O)[O-])c(C(=O)N/N=C/c2ccc([N+](=O)[O-])cc2)n1,.,.,.,.,.,.,/,
COc1ccc(Cl)cc1NC(=O)CCCNC(=O)c1ccc(Cl)cc1,.,.,.,.,.,.,/,
C1=C(c2ccc(-c3ccccc3)cc2)Nc2ncnn2C1c1ccco1 (stereo unspecified),.,.,.,/,.,58,.,
COC(=O)/C=C1/SC(=Nc2ccc(Cl)c(Cl)c2)NC1=O,.,.,.,.,.,58,25,
Cc1nc2ccccn2c1C(=O)NNS(=O)(=O)c1ccc(C(C)(C)C)cc1,.,.,.,.,.,76,72,
Cc1cc(Cl)ccc1C(O)c1ncc(-c2cccc(F)c2)[nH]1 (stereo unspecified),.,.,.,/,/,.,/,
CCCCn1c(N)c(N(CCOC)C(=O)CCNC(=O)NC23CC4CC(CC(C4)C2)C3)c(=O)[nH]c1=O,.,.,.,/,.,.,/,
N=c1c(S(=O)(=O)c2ccc(Cl)cc2)cc2c(=O)n3ccccc3nc2n1CCN1CCOCC1,.,.,.,.,.,60,.,MPTP abs DR=.;MPTP cs DR=.
COc1ccc(CNCC#Cc2ccc(C)cc2)c(OC)c1,.,.,/,/,/,/,/,
C=CCOC(=O)C1=C(C)NC(=S)NC1/C=C/c1ccccc1 (stereo unspecified),.,.,.,/,.,.,/,
COC(=O)C1CN(C(=O)OC(C)(C)C)C2=C1C(=O)CC(C)(C(=O)OC(C)(C)C)C2 (stereo unspecified),.,.,/,/,/,/,/,
CC1CCC2C(=O)N(c3ccc(Cc4ccncc4)cc3)C(=O)C2C1 (stereo unspecified),.,.,.,.,.,87,89,
O=C(NCCNC(=O)c1cc(OCC(F)(F)F)ccc1OCC(F)(F)F)Nc1ccc(OC(F)(F)F)cc1,.,.,.,/,.,80.1,83.9,
COc1ccc(NC(=O)C2Cc3c(-c4ccc(Cl)cc4)ccnc3O2)cc1OC (stereo unspecified),.,.,.,/,/,70,80,
CCCCNC(=O)C[C@H]1C[C@@]2(C(=O)OC)C(=C[C@H](C(C)(C)C)O[C@@H]2C)N(Cc2ccc(Cl)cc2Cl)C1=O,.,.,/,/,/,/,/,
Cc1ccc(NC2=C([N+](=O)[O-])CS(=O)(=O)C2)cc1,.,.,.,.,.,.,/,
